# PubChem BioAssay AID489030 (Sanford-Burnham Center for Chemical Genomics, 2010)
# In all, about 330,000 compounds went through this assay and about 2,400 (0.73%) were called active. The calls were made as follows: active = inhibition of at least 40% at 20 µM; inactive = the rest. The list comes from a sample in which actives are over-represented; it also holds similar structures and randomly drawn compounds.
# Target: Apoptotic protease-activating factor 1 (Homo sapiens) (UniProt O14727)
# Assay: inhibitors of human Apaf-1 apoptosome, primary screen, biochemical, DEVD-Rh110 fluorescence, uHTS (AID 489030);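 also: plate controls were DMSO wells for no effect and DEVD-CHO caspase inhibitor wells for full effect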
# Conditions: reconstituted apoptosome caspase-3 activity, at 20 µM, active compounds read high
# In short: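 detection = Rh110 fluorescence intensity | test system = biochemical Apaf-1 apoptosome reconstitution | also added = cytochrome c and DEVD-Rh110 substrate | schedule = 30 min plus 50 min, RT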
# Chain of Apoptotic protease-activating factor 1 (Homo sapiens) (O14727 whole entry, looked up): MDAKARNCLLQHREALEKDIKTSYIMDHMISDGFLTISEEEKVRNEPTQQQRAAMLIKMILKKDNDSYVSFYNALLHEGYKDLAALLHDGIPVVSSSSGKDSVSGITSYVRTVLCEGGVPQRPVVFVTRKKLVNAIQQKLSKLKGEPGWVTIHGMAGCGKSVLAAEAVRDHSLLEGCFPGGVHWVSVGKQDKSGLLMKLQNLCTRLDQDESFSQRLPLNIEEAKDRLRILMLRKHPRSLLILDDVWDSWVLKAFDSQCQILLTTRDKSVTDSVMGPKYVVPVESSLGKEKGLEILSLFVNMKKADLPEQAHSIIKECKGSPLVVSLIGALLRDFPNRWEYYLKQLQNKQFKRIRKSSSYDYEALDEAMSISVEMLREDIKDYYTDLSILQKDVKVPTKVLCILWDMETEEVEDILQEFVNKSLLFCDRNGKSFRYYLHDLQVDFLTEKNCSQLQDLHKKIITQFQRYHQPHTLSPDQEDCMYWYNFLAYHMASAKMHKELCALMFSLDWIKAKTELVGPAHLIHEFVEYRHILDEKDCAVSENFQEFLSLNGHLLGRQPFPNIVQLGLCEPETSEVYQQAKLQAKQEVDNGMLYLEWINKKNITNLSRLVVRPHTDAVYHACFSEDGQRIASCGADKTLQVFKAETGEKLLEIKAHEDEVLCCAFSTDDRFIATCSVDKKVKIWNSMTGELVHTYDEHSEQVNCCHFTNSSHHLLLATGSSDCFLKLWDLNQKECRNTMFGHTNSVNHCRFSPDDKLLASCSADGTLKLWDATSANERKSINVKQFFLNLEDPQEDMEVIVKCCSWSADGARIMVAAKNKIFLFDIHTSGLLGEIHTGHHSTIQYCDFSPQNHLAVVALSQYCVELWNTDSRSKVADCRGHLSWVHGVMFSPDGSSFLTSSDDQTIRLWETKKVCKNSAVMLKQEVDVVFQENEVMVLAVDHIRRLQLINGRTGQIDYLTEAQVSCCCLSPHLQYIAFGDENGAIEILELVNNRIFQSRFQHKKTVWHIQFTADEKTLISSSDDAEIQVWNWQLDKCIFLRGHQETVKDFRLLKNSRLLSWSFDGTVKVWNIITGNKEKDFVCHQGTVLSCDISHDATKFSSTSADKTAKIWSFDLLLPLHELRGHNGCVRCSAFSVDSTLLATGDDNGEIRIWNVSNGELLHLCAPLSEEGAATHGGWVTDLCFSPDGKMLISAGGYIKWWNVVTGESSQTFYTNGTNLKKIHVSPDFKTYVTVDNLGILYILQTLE
row,SMILES,inhibition
1,COc1ccc(/C=C2/C(=O)N(c3ccccc3)N=C2C)c(OC)c1,80.1% (active)
2,CC(=O)c1ccc(NC(=O)CSc2nc3ccccc3c(=O)n2CCCN2CCOCC2)cc1,2.62% (inactive)
3,COC1=C(N2CCOCC2)C(=O)c2ccccc2C1=O,65.8% (active)
4,COc1ccc2sc(N(CCCN(C)C)C(=O)c3ccc(S(=O)(=O)N(C)C4CCCCC4)cc3)nc2c1,24% (inactive)
5,Cn1cncc1C#Cc1c(-c2ccsc2)sc2ccccc12,33.5% (inactive)
6,Oc1ccc(N=Cc2c(O)ccc3ccccc23)cc1,87.2% (active)
7,COc1cc(CC(=O)N/N=C/c2ccccc2)c([N+](=O)[O-])cc1OC,8.78% (inactive)
8,C=C(C)CNc1cc(S(=O)(=O)N2CCOCC2)ccc1Oc1ccccc1,24.2% (inactive)
9,Cc1cc(C)c(NC(=O)C[N+](C)(C)CC(O)COc2cccc3ccccc23)c(C)c1 (centres undefined),12.4% (inactive)
10,Cc1cccc(/C=N/NC(=O)CNc2cccc3ccccc23)n1,8.96% (inactive)
11,CC(C)c1nc(SCC(=O)Nc2cccc(C(=O)O)c2)c2c3c(sc2n1)CCCC3,7.92% (inactive)
12,COc1cc(OC)cc(C(=O)OCC(=O)Nc2sccc2C(N)=O)c1,-0.564% (inactive)
13,C#CCOCCOCCOCCNc1nc(N2CCN(C(=O)[C@H](CCCCN)n3cc(CCC(=O)O)nn3)CC2)nc(N2CCN(C(=O)[C@H](CCCCN)n3cc(CC(C)O)nn3)CC2)n1 (some centres undefined),-2.94% (inactive)
14,CCN(CC(=O)NCc1cccs1)C(=O)c1ccccc1F,-6.38% (inactive)
15,CCN(CC(=O)NCc1cccs1)C(=O)c1cccc(S(=O)(=O)Nc2ccccc2OC)c1,60.2% (active)
16,O=C(NCCCN1CCOCC1)c1ccccc1NS(=O)(=O)c1ccc(F)cc1,-4.73% (inactive)
17,O=S1(=O)CCC(NC(=S)SCc2ccccc2Br)C1 (centres undefined),8.21% (inactive)
18,COCCNC(=O)c1ccccc1-c1nc(-c2ccccc2Cl)no1,6.12% (inactive)
19,CC(=O)Nc1ccc(Nc2cc(C)nc(Nc3ccc(NC(C)=O)cc3)n2)cc1,46.2% (active)
20,C#CCOCCOCCOCCNc1nc(N2CCN(C(=O)Cn3cc(CCCCN)nn3)CC2)nc(N2CCN(C(=O)[C@H](CCCCN)n3cc(CCC(=O)O)nn3)CC2)n1,2.29% (inactive)

row,SMILES,inhibition
1,CCOc1c(Br)cc(/C=C2\C(=O)N(CCC#N)N=C2C)cc1OC,75.9% (active)
2,COc1ccc(CNC(=O)c2ccc(NS(=O)(=O)c3ccc4[nH]c(=O)[nH]c4c3)cc2)cc1OC,8.25% (inactive)
3,O=C(OCc1ccccc1F)c1ccc2c(c1)OCCO2,9.05% (inactive)
4,Oc1cc(O)c2c(c1)OC(c1ccc(O)c(O)c1)C(O)C2 (centres undefined),-2.63% (inactive)
5,COc1cc2ccccc2cc1C(=O)N1CCOCC1,-7.91% (inactive)
6,CCCC(NS(=O)(=O)c1ccc(OC)cc1)C(=O)O (centres undefined),-6.54% (inactive)
7,CC(NCc1ccccc1OC1CCCC1)c1ccccc1 (centres undefined),-12% (inactive)
8,CCCCOc1ccc(NC(=O)CSCC(=O)OCC)cc1,-4.3% (inactive)
9,CCOC(=O)N1CCC(c2cc(=O)n(-c3ccccc3)[nH]2)CC1,86.7% (active)
10,CCOC(=O)C1CCN(C(=O)c2cccc(S(=O)(=O)N(CC)c3ccccc3)c2)CC1,45.2% (active)
11,CCN(CC(=O)NCc1cccs1)C(=O)c1ccc(OC)c(S(=O)(=O)N2CCOCC2)c1,5.14% (inactive)
12,CCOc1ccc2[nH]c(=O)c(C(c3nnnn3CCOC)N3CCOCC3)cc2c1 (centres undefined),-3.2% (inactive)
13,C#CCOCCOCCOCCNc1nc(N2CCN(C(=O)[C@H](C(C)C)n3cc(CCO)nn3)CC2)nc(N2CCN(C(=O)[C@H]([C@@H](C)CC)n3cc(CCCN=C(N)N)nn3)CC2)n1,0.78% (inactive)
14,Cc1ccc2nc(N3C(=O)C(O)=C(C(=O)c4ccco4)C3c3cccc(O)c3)sc2c1 (centres undefined),9.5% (inactive)
15,CC1CC(C)(C)NC(=S)N1CCC(=O)N1CCN(Cc2ccccc2)CC1 (centres undefined),-1.32% (inactive)
16,CCSc1sc(CC)cc1C=O,-7.54% (inactive)
17,CCc1cc(C(=O)OC)c(NC(=O)CC2Sc3ccc(C(F)(F)F)cc3NC2=O)s1 (centres undefined),22.8% (inactive)
18,C#CCOCCOCCOCCNc1nc(N2CCN(C(=O)[C@H](CCCN=C(N)N)n3cc(C(N)[C@@H](C)CC)nn3)CC2)nc(N2CCN(C(=O)[C@H](CO)n3cc([C@@H](N)C(C)C)nn3)CC2)n1 (some centres undefined),1.97% (inactive)
19,Cc1noc(C)c1CSc1nnc2ccc3ccccc3n12,-5% (inactive)
20,CCC(C)(C)c1ccc(OCC(=O)N(C)C)c(C(C)(C)CC)c1,56.5% (active)

row,SMILES,inhibition
1,CC(C)N(C(=O)[C@H]1C[C@H](CC(=O)NC(C)(C)C)C(=O)N2CCc3c([nH]c4ccc(Cl)cc34)[C@]12C)C(C)C,29.3% (inactive)
2,CC(C)c1ccccc1OCC(O)CN(CC(O)COc1cccc2ccccc12)C(C)C (centres undefined),57.3% (active)
3,CCC(C)Sc1nc2c(c(=O)[nH]c(=O)n2C)n1CC(O)COc1cccc2ccccc12 (centres undefined),22.5% (inactive)
4,CN1CCC(CN)(N2CCN(c3ccccc3)CC2)CC1,6.96% (inactive)
5,CCOc1ccc(N=C2NC(=O)S/C2=C\c2ccc(O)cc2)cc1,-72% (inactive)
6,COc1ccc(S(=O)(=O)NCCCc2ccccc2)cc1,-8.3% (inactive)
7,O=C1c2ccccc2-c2ncnc3c(N4CCOCC4)cc(N4CCOCC4)c1c23,11.8% (inactive)
8,CCC(CO)Oc1cc(NC(=O)c2cccc(F)c2)c2ncn(C(C)C)c2c1 (centres undefined),17.6% (inactive)
9,CCCCN(CC)CCNC(=O)c1[nH]c(C)c(C(C)=O)c1C,2.1% (inactive)
10,Cc1c(NS(=O)(=O)c2cc(C(=O)NCCc3ccc(F)cc3)cc(Cl)c2Cl)c(=O)n(-c2ccccc2)n1C,16% (inactive)
11,CCC(=O)Nc1ccc(Nc2nc(Cl)nc(Nc3ccc(NC(=O)CC)cc3)n2)cc1,-8.45% (inactive)
12,NC(=O)c1ccc(-c2csnn2)cc1,-3.94% (inactive)
13,CCc1ccc(CNC(=O)C2CCN(c3nnc(C)c4c(C)n(-c5ccc(C)cc5)nc34)CC2)cc1,42.3% (active)
14,C=CCNC(=O)c1ccccc1SCc1c(C)noc1C,-5.84% (inactive)
15,CCCCCCc1cc2cc(-c3nnc(-c4ccccc4)o3)c(=O)oc2cc1O,67.8% (active)
16,C=CCOc1c(Br)cc(/C=N\n2nnnc2N)cc1OC,2.56% (inactive)
17,Cc1ccc(Cl)c(OCC(=O)N(C)CC(=O)Nc2ccc(N3CCOCC3)cc2)c1,7.19% (inactive)
18,CN(CCc1cn[nH]c1)C(=O)CC1C(=O)NCCN1Cc1cccc(Oc2ccccc2)c1 (centres undefined),13% (inactive)
19,CCOC(=O)Cn1nnnc1C,-24.4% (inactive)
